{"source": "paper PMC6118327", "about": "(Biochimica et biophysica acta. Biomembranes, 2017)", "molecules": {"B1": {"name": "mUCP3: recombinant mouse uncoupling protein 3 reconstituted in planar lipid membranes (protein, UniProt P56501 1-308, looked up)", "Putative mitochondrial …": "MVGLQPSEVPPTTVVKFLGAGTAACFADLLTFPLDTAKVRLQIQGENPGAQSVQYRGVLGTILTMVRTEGPRSPYSGLVAGLHRQMSFASIRIGLYDSVKQFYTPKGADHSSVAIRILAGCTTGAMAVTCAQPTDVVKVRFQAMIRLGTGGERKYRGTMDAYRTIAREEGVRGLWKGTWPNITRNAIVNCAEMVTYDIIKEKLLESHLFTDNFPCHFVSAFGAGFCATVVASPVDVVKTRYMNAPLGRYRSPLHCMLKMVAQEGPTAFYKGFVPSFLRLGAWNVMMFVTYEQLKRALMKVQVLRESPF"}}, "key": {"mUCP1 R84Q": {"biological_target": "T1, mUCP1 R84Q (Mus musculus, UniProt P12242, R84Q)", "T1 sequence (P12242 1-307 R84Q)": "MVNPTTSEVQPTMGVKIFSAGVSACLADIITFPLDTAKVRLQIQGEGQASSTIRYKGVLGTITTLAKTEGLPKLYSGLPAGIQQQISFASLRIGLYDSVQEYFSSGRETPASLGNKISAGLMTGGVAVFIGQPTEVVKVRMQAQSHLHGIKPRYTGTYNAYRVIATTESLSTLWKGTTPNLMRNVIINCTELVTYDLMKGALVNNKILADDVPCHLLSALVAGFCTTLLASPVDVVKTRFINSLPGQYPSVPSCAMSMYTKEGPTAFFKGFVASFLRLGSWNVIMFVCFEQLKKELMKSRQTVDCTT", "experiment": "Relative conductance of UCP1 mutant in planar bilayer membranes", "assay_type": "biochemical", "conditions": "PN 5 mM; 15 mol% AA", "procedure,_shortened": "(§1)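 Arginine point mutants made by site-directed mutagenesis, expressed in E. coli Rosetta and reconstituted like wild type. Planar DOPC/DOPE/CL (45:45:10) bilayers carried 15 mol% AA; buffer pH 7.35, 32°C. Relative conductance compared with wild type after nucleotide addition: UCP1 mutants 5 mM ATP, ADP or AMP; UCP3 mutant 2 mM ATP, 4 mM ADP or 8 mM AMP. Mean ± SD, ≥3 experiments.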"}, "mUCP3 [1]": {"biological_target": "T2, mUCP3 (Mus musculus, UniProt P56501)", "T2 sequence (P56501 1-308)": "B1 Putative mitochondrial …", "experiment": "AFM recognition imaging and force spectroscopy, PN-UCP bond lifetime", "assay_type": "binding", "conditions": "for change of UCP3-PN lifetime with AA concentration: 15 mol% vs 10 mol% AA; for lifetime of mUCP3-PN interaction: PN bound to AFM tip, supported EPL membranes, pH 7.35, 21°C", "procedure,_shortened": "(§2)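 Mouse protein from E. coli inclusion bodies, solubilised in 2% SLS and reconstituted into EPL liposomes. Proteoliposomes incubated 10 min on fresh mica to form supported bilayers. For AA competition, mixed with AA liposomes to 1 mg/ml final lipid. AFM tips carried EDA-ATP, -ADP or -AMP via PEG-acetal linker. Recognition imaging plus force spectroscopy run in 50 mM Na₂SO₄/10 mM MES/10 mM Tris/0.6 mM EGTA, pH 7.35, 21°C. Lifetimes from maximum-likelihood Bell-Evans fits; mean ± SD, ≥3 experiments.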"}, "mUCP3R84Q": {"biological_target": "T3, mUCP3R84Q (Mus musculus, UniProt P56501, R84Q)", "T3 sequence (P56501 1-308 R84Q)": "B1 Putative mitochondrial … with R84Q", "experiment": "Relative conductance of UCP3 mutant in planar bilayer membranes", "assay_type": "biochemical", "conditions": "2 mM ATP, 4 mM ADP or 8 mM AMP; 15 mol% AA", "procedure,_shortened": "as §1"}, "mUCP1R183T": {"biological_target": "T4, mUCP1R183T (Mus musculus, UniProt P12242, R183T)", "T4 sequence (P12242 1-307 R183T)": "T1 sequence (P12242 1-307 R84Q) with Q84R, R183T", "experiment": "Relative conductance of UCP1 mutant in planar bilayer membranes", "assay_type": "biochemical", "conditions": "PN 5 mM; 15 mol% AA", "procedure,_shortened": "as §1"}, "mUCP3 [2]": {"biological_target": "T2, mUCP3", "assay_type": "biochemical", "conditions": "for dependence of mUCP3 inhibition on AA concentration: 10 vs 15 mol% AA, 1 mM ATP, 2 mM ADP, 5 mM AMP", "procedure,_shortened": "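Recombinant mouse protein reconstituted into DOPC/DOPE/CL (45:45:10) liposomes. Bilayers formed at 1.5 mg/ml lipid, 6 μg protein/mg lipid, AA 10 or 15 mol%. Run in 50 mM Na₂SO₄/10 mM MES/10 mM Tris/0.6 mM EGTA, pH 7.35, 32°C. I/V recorded −50 to +50 mV, including with 2 mM ATP. G from linear fit at 0 mV gives relative conductance. IC50 and maximum inhibition come from a four-parameter logistic fit. AA-dependence tested at 1 mM ATP, 2 mM ADP, 5 mM AMP. Mean ± SD, ≥3 experiments.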"}, "mUCP1 [3]": {"biological_target": "T5, mUCP1 (Mus musculus, UniProt P12242)", "T5 sequence (P12242 1-307)": "T1 sequence (P12242 1-307 R84Q) with Q84R", "experiment": "AFM recognition imaging and force spectroscopy, PN-UCP bond lifetime", "assay_type": "binding", "conditions": "for change of UCP1-PN lifetime with AA concentration: 15 mol% vs 10 mol% AA; for lifetime of mUCP1-PN interaction: PN bound to AFM tip, supported EPL membranes, pH 7.35, 21°C", "procedure,_shortened": "as §2"}, "mUCP1R277L": {"biological_target": "T6, mUCP1R277L (Mus musculus, UniProt P12242, R277L)", "T6 sequence (P12242 1-307 R277L)": "T1 sequence (P12242 1-307 R84Q) with Q84R, R277L", "experiment": "Relative conductance of UCP1 mutant in planar bilayer membranes", "assay_type": "biochemical", "conditions": "PN 5 mM; 15 mol% AA", "procedure,_shortened": "as §1"}, "mUCP1 [4]": {"biological_target": "T5, mUCP1", "assay_type": "biochemical", "conditions": "for maximum inhibition of mUCP1 / extent of inhibition at high PN concentration: 15 mol% AA; for extent of inhibition at high PN concentration: DOPC/DOPE/CL membranes, pH 7.35, 32°C", "procedure,_shortened": "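Inclusion-body mouse protein reconstituted into DOPC/DOPE/CL (45:45:10) proteoliposomes. Planar bilayers made at 1.5 mg/ml lipid, AA 10 or 15 mol% in the lipid solution, sulfate/MES/Tris/EGTA buffer pH 7.35, 32°C. I/V swept −50 to +50 mV; G at zero voltage from linear fit, normalised to AA-only and UCP+AA membranes. Titrations of nucleotides or phosphate fitted by four-parameter logistic for IC50 and maximum inhibition. AA comparison used 1 mM ATP, 2 mM ADP, 2 mM AMP. Mean ± SD, ≥3 experiments.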"}, "mUCP3 [5]": {"biological_target": "T2, mUCP3", "assay_type": "biochemical", "conditions": "membrane reconstituted with AA and mUCP3, pH gradient; seven independent experiments"}, "[6]": {"conditions": "DOPC/DOPE/CL membranes, 15 mol% AA, pH 7.35, 32°C"}, "[7]": {"conditions": "lower FFA concentrations vs 15 mol% AA"}}, "note": "Numbering of substitutions follows the chain as printed.", "data": [{"molecule": "Nc1ncnc2c1ncn2[C@@H]1O[C@H](COP(=O)(O)OP(=O)(O)OP(=O)(O)O)[C@@H](O)[C@H]1O", "note": "[ATP]", "values": [{"measurement": "inhibition of mutant compared to mUCP1 wt", "setting": "mUCP1 R84Q", "result": "similarly reduced"}, {"measurement": "change of UCP3-PN lifetime with AA concentration", "setting": "mUCP3 [1]", "result": "significantly increased"}, {"measurement": "lifetime of mUCP3-PN interaction", "setting": "mUCP3 [1]", "result": 1.33, "unit": "s"}, {"measurement": "inhibition of mutant compared to wild type mUCP3", "setting": "mUCP3R84Q", "result": "decreased the strength"}, {"measurement": "inhibition of mutant compared to mUCP1 wt", "setting": "mUCP1R183T", "result": "similarly reduced"}, {"measurement": "current I and total membrane conductance G after addition of inhibitor", "setting": "mUCP3 [2]; 2 mM ATP, 15 mol% AA", "result": "decreased"}, {"measurement": "dependence of mUCP3 inhibition on AA concentration", "setting": "mUCP3 [2]", "result": "higher at lower AA concentration"}, {"measurement": "PN concentration at which maximum inhibition is achieved", "setting": "mUCP3 [2]; [6]", "result": "approx. 4 mM"}, {"measurement": "change of UCP1-PN lifetime with AA concentration", "setting": "mUCP1 [3]", "result": "significantly increased"}, {"measurement": "lifetime of mUCP1-PN interaction", "setting": "mUCP1 [3]", "result": 1.12, "unit": "s"}, {"measurement": "inhibition of mutant compared to mUCP1 wt", "setting": "mUCP1R277L", "result": "similarly reduced"}]}, {"molecule": "Nc1ncnc2c1ncn2[C@@H]1O[C@H](COP(=O)(O)O)[C@@H](O)[C@H]1O", "note": "[AMP]", "values": [{"measurement": "inhibition of mutant compared to mUCP1 wt", "setting": "mUCP1 R84Q", "result": "did not affect"}, {"measurement": "maximum inhibition of mUCP1", "setting": "mUCP1 [4]", "result": "lower than 100%"}, {"measurement": "extent of inhibition at high PN concentration", "setting": "mUCP1 [4]", "result": "partially inhibit"}, {"measurement": "change of UCP3-PN lifetime with AA concentration", "setting": "mUCP3 [1]", "result": "unaffected"}, {"measurement": "lifetime of mUCP3-PN interaction", "setting": "mUCP3 [1]", "result": 0.13, "unit": "s"}, {"measurement": "inhibition of mutant compared to wild type mUCP3", "setting": "mUCP3R84Q", "result": "did not affect"}, {"measurement": "extent of inhibition at high inhibitor concentration", "setting": "mUCP3 [2]; [6]", "result": "fully inhibit"}, {"measurement": "change of UCP1-PN lifetime with AA concentration", "setting": "mUCP1 [3]", "result": "unaffected"}, {"measurement": "lifetime of mUCP1-PN interaction", "setting": "mUCP1 [3]", "result": 0.16, "unit": "s"}, {"measurement": "inhibition of mutant compared to mUCP1 wt", "setting": "mUCP1R277L", "result": "no longer able to inhibit"}]}, {"molecule": "Nc1ncnc2c1ncn2[C@@H]1O[C@H](COP(=O)(O)OP(=O)(O)O)[C@@H](O)[C@H]1O", "note": "[ADP]", "values": [{"measurement": "inhibition of mutant compared to mUCP1 wt", "setting": "mUCP1 R84Q", "result": "did not affect"}, {"measurement": "maximum inhibition of mUCP1", "setting": "mUCP1 [4]", "result": "lower than 100%"}, {"measurement": "extent of inhibition at high PN concentration", "setting": "mUCP1 [4]", "result": "partially inhibit"}, {"measurement": "change in maximum inhibition of mUCP1 at lower FFA concentration", "setting": "mUCP1 [4]; [7]", "result": "No change"}, {"measurement": "effect of FFA concentration on IC50 of mUCP1 inhibition", "setting": "mUCP1 [4]; [7]", "result": "affected"}, {"measurement": "change of UCP3-PN lifetime with AA concentration", "setting": "mUCP3 [1]", "result": "not significant"}, {"measurement": "lifetime of mUCP3-PN interaction", "setting": "mUCP3 [1]", "result": 0.56, "unit": "s"}, {"measurement": "inhibition of mutant compared to wild type mUCP3", "setting": "mUCP3R84Q", "result": "decreased the strength"}, {"measurement": "inhibition of mutant compared to mUCP1 wt", "setting": "mUCP1R183T", "result": "impaired inhibition"}, {"measurement": "dependence of mUCP3 inhibition on AA concentration", "setting": "mUCP3 [2]", "result": "less"}, {"measurement": "change of UCP1-PN lifetime with AA concentration", "setting": "mUCP1 [3]", "result": "significantly increased"}, {"measurement": "lifetime of mUCP1-PN interaction", "setting": "mUCP1 [3]", "result": 0.75, "unit": "s"}]}, {"molecule": "OC[C@H]1O[C@@H]2O[C@H]3[C@H](O)[C@@H](O)[C@@H](O[C@H]4[C@H](O)[C@@H](O)[C@@H](O[C@H]5[C@H](O)[C@@H](O)[C@@H](O[C@H]6[C@H](O)[C@@H](O)[C@@H](O[C@H]7[C@H](O)[C@@H](O)[C@@H](O[C@H]1[C@H](O)[C@H]2O)O[C@@H]7CO)O[C@@H]6CO)O[C@@H]5CO)O[C@@H]4CO)O[C@@H]3CO", "note": "[α-cyclodextrin, alpha-cyclodextrin]", "values": [{"measurement": "membrane total conductance after addition of α-cyclodextrin", "setting": "mUCP3 [2]; extraction of FA from the membrane", "result": "decrease of membrane total conductance"}]}, {"molecule": "B1", "values": [{"measurement": "proton transport rate κ", "setting": "mUCP3 [5]", "result": "2.56 ± 0.79", "unit": "s⁻¹"}]}]}
